Bioassay records as filed in PubChem BioAssay.
PfGluPho inh: PfG6PD (Plasmodium falciparum) enzyme inhibition. 350,000 tested, 0.78% active. inhibition, % at 20 µM. PfGluPho enzyme, NADPH resazurin-diaphorase fluorescence;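 active = inhibition reaching at least a set limit at 20 µM in the primary screen, cut at about 59% in these data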;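 note: 0% = DMSO wells with substrate and 100% = DMSO wells lacking glucose-6-phosphate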
HKDC1 inh: blocks human hexokinase HKDC1 activity. Q2TB90. AID 493160. 340,000 tested, 0.16% active. recombinant HKDC1, G6PDH/diaphorase resazurin coupled fluorescence. inhibition, % at 20 µM;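 active = inhibition above about 35% when tested at 20 µM, limit read from the data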;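 note: plate controls were DMSO wells with enzyme for no effect and DMSO wells lacking enzyme for full effect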
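Assay system: recombinant HKDC1 hexokinase; detection: coupled resazurin fluorescence, excitation 525 nm, emission 613 nm; benchmarks: DMSO-plus-enzyme-mix negative control, buffer-substituted positive control; compound dosing: single 20 µM dose; schedule: 90 min at room temperature in dark; also added: glucose plus 1 mM ATP as hexokinase substrates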
Neddylation inh: cullin neddylation inhibition; TR-FRET cullin neddylation, biochemical; inhibition, % at 25 µM; 360,000 tested, 0.58% active; in the data active = inhibition above about 36%
Target sequence (P61081 whole entry, looked up): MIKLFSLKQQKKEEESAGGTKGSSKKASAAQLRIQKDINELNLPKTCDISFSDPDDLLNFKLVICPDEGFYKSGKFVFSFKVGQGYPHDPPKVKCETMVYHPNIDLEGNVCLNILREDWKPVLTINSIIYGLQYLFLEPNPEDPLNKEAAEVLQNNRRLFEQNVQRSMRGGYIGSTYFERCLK
Target sequence (Q13564 whole entry, looked up): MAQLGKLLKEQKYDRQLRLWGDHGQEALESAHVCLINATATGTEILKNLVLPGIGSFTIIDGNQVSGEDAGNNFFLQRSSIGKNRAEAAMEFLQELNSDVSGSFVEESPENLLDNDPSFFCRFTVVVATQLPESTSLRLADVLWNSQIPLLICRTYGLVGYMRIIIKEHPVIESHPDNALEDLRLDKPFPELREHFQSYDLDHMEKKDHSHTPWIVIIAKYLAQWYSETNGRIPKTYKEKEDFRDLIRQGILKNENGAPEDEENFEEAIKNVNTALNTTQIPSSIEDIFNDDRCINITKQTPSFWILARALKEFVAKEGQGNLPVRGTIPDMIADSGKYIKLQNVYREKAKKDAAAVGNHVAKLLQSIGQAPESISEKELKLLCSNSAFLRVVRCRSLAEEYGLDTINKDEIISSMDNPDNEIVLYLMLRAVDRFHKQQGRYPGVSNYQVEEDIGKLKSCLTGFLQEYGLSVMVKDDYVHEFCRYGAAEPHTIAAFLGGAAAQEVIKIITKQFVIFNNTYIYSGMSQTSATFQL
M18AAP inhibitor: blocks P. falciparum M18 aspartyl aminopeptidase. recombinant PfM18AAP, H-Glu-NHMec fluorogenic cleavage. inhibition, % at 7.35 µM. 290,000 tested, 1.2% active;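 active = inhibition above the campaign mean inhibition over all tested compounds plus 3 SD, cut at about 28% in these data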;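 note: 0% = plate median of test compound wells and 100% = 2 mM ZnCl2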
PfG6PD confirm: confirmation of Plasmodium falciparum G6PD inhibitors. shares compounds with PfGluPho inh. recombinant PfGluPho, NADPH-diaphorase-resazurin fluorescence. 2,400 tested, 34% active. AID 504753. inhibition, % at 20 µM;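 active = inhibition of at least 50% at 20 µM in any single replicate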;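 note: 0% = DMSO with substrate and 100% = DMSO lacking glucose-6-phosphate substrate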
Diaph ctr 10uM: diaphorase inhibition or oxidation at 10 uM NADPH | diaphorase-coupled resazurin reduction, fluorescence, NADPH 10 uM | inhibition, % at 20 µM | shares compounds with PfGluPho inh | 820 tested, 39% active;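 active = average inhibition reaching 50% or more with the compound at 20 µM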;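 note: resorufin red fluorescence formed as diaphorase reduces resazurin using NADPH; 0% = DMSO with enzyme and 100% = DMSO without enzyme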
Diaphorase 30uM: inhibits diaphorase or oxidizes, flagging false PfG6PD hits. 820 tested, 29% active. Diaphorase/resazurin coupled assay, resorufin fluorescence, 30 uM NADPH. AID 504863. inhibition, % at 20 µM. shares compounds with PfGluPho inh;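 active = inhibition averaging 50% or more, tested at 20 µM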;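 note: 0% = DMSO with enzyme and 100% = DMSO wells lacking diaphorase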
An asterisk follows results filed as active; . = not tested or not shown. Sampled rows, rich in hits. Any-hit rate of the full collection: about 2.2%.

SMILES	PfGluPho inh	HKDC1 inh	Neddylation inh	M18AAP inhibitor	PfG6PD confirm	others
Cc1ccc(OCC(=O)N/N=C/c2cn(C)c3ccccc23)cc1	7	-3	5	6	.
CC(C)OCCCN1C=C2C(=O)C(C)(OC(=O)CCc3ccccc3)C(=O)C=C2C=C1c1ccc(C#N)cc1 (stereo not given)	81*	29	.	.	27
COc1ccc(Nc2nnc(SCc3cc(=O)n4ccsc4n3)s2)cc1	82*	15	9	10	47
C[C@@H]1CN([C@H](C)CO)S(=O)(=O)c2ccc(C#Cc3ccccc3F)cc2O[C@H]1CN(C)C(=O)c1ccc2c(c1)OCO2	5	.	24	.	.
CCSc1ccc(C(=O)Nc2cccc(C)n2)cc1[N+](=O)[O-]	-11	9	-7	0	.
Cc1ccc(-c2nc3n(n2)Cc2ccccc2-3)cc1	77*	-2	-5	-5	37
C=CCOc1c(Cl)cc(CNc2ccc(N(C)C)cc2)cc1OC	79*	5	10	7	51*	Diaph ctr 10uM=0;Diaphorase 30uM=-3
CCOC(=O)C1(Cc2ccccc2Cl)CCN(Cc2csc(C(C)=O)c2)CC1	63*	-9	-7	7	25
Cc1ccc(NC(=O)CSc2nnc(-c3ccco3)c(-c3ccco3)n2)cc1	46	9	3	-2	.
COc1cc(CNc2ccc(N3CCCC3)cc2)cc(Cl)c1OC	75*	16	24	11	76*	Diaph ctr 10uM=8;Diaphorase 30uM=14
Cc1cc2nc3ccc(N(C)C)cc3nc2cc1N	79*	24	79*	.	32
C/C(=N\Nc1cccc(Cl)c1)c1ccncc1	78*	1	-13	7	33
CN1/C(=C\C(=O)c2cccc([N+](=O)[O-])c2)Sc2ccccc21	16	1	-6	12	.
Cc1ccc(Nc2cc(C)c(O)c(C)c2)cc1	107*	29	3	13	69*	Diaph ctr 10uM=62*;Diaphorase 30uM=28
COc1cccc(OCC(=O)NNC(=O)c2ccc3ccccc3c2)c1	3	-1	-2	9	.
Cc1cccc(C)c1C(O)c1ncc(-c2ccccc2C(F)(F)F)[nH]1 (stereo not given)	.	.	4	.	.
NC(=O)C1CCN(C(=O)COc2ccc3c4c(c(=O)oc3c2)CCCC4)CC1	4	0	.	-5	.
CC(C)N(C)C1=CC(=O)C(N(C)C(C)C)=CC1=O	67*	4	-9	.	6
O=c1cnnc(N/N=C/c2ccccn2)[nH]1	46	6	-2	8	27
N#CC1=C(N)OC2=C(C(=O)CCC2)C1c1ccccc1 (stereo not given)	-6	-8	-12	2	.
O=C1CC(c2ccccc2)Oc2cc(O)cc(O)c21 (stereo not given)	-11	-2	1	.	.
COC(=O)c1sc(=S)n(-c2cccc(Cl)c2)c1N	72*	-15	-17	21	27
O=C(CCCOc1ccc(Cl)cc1Cl)N/N=C/c1ccccc1	119*	-1	4	9	86*	Diaph ctr 10uM=88*;Diaphorase 30uM=71*
N#CC(C#N)=C1C=CC=CN1/C(=C\c1ccccc1)C(=O)c1cccs1	47	-6	8	3	.
COc1cc(/C=N/NC(=O)c2ccncc2)ccc1OC(=O)c1cccc(F)c1	-1	7	-18	2	.
SMILES	PfGluPho inh	HKDC1 inh	Neddylation inh	M18AAP inhibitor	PfG6PD confirm	others
CN=c1nc(-c2ccccc2)n(-c2ccccc2)s1	121*	5	2	.	111*	Diaph ctr 10uM=-12;Diaphorase 30uM=3
O=C1CSC(=S)N1/N=C/c1ccc(Cl)c([N+](=O)[O-])c1	.	.	.	22	.
CCOC(=O)Nc1ccc(NCc2ccc(F)cc2)nc1N	98*	32	19	.	79*	Diaph ctr 10uM=11;Diaphorase 30uM=12
COc1cc(C(C)=O)ccc1OCCCOc1cccc2cccnc12	13	0	-11	6	.
CC(=O)c1sc(NC(=O)c2cnc(Cl)c(Cl)c2)nc1C	62*	0	-3	-2	42
Cc1ccc(C(c2sc3nc(C)nn3c2O)N2CCOCC2)cc1 (stereo not given)	-15	1	-7	3	.
CCc1c(C)sc(NC(=O)c2ccoc2C)c1C(N)=O	94*	-17	7	40*	44
Cn1c(=O)c2nc3ccccc3nc2n(C)c1=O	-23	-9	14	3	.
CCc1cc(C(=O)Cc2cnn(-c3ccccc3)c2)c(O)cc1O	-7	-4	16	8	.
